The source of these data is ChEMBL document CHEMBL1131203, “Second generation "peptoid" CCK-B receptor antagonists: identification and development of N-(adamantyloxycarbonyl)-alpha-methyl-(R)-tryptophan derivative (CI-1015) with an improved pharmacokinetic profile” (J Med Chem, 1998).

The source made the active and inactive calls. No cut-off for these calls is given here.

The nature of series [1]: Absolute oral bioavailability was evaluated in saline solution at a dose of 20 mg/kg orally. In kind it is ADME, organism-based. The conditions noted are these: eutheria, in vivo. The essentials:
(§1)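 Fasted male Wistar rats, groups of 3–4, given a single 20 mg/kg dose po or iv in the stated vehicle. Heparinized plasma was drawn from a jugular-vein cannula at serial times out to 24 h and assayed by validated HPLC-fluorescence. Absolute bioavailability is the dose-normalized ratio of AUC after po dosing to AUC after iv dosing.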

Series [2] has as its system Mus musculus. As to the kind of experiment: Concentration in forebrain after intravenous injection evaluated after 10 min. at a dose of 10 mg/kg; Below low level of detection. The series is classed as functional, organism-based. Also noted: dose 10 mg/kg. The essentials: (§2)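 Ex vivo binding: mice were dosed iv with compound or vehicle, given either as saline or as 10% EtOH–60% propylene glycol–30% saline. Forebrains were taken at 5, 10 or 20 min, homogenized in HEPES buffer with bacitracin at pH 7.2, and incubated with 50 pM [125I]BH-CCK8s for 2 h at 22 °C. After filtration, bound radioligand was gamma-counted and read against calibration curves prepared in vehicle tissue. Detection limit was about 1 pmol/forebrain. n = 3–13.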

Series [3] deals with Mus musculus. As to the kind of experiment: Concentration in forebrain after intravenous injection evaluated after 5 min. at a dose of 10 mg/kg. The series is classed as functional. In short, it runs like this:
as §2

Series [4] in a line: Maximum plasma concentration was evaluated in Hp-beta-CD solution at a dose of 20 mg/kg orally. Also noted: dose 20 mg/kg, route oral. Particulars: po. The series is classed as ADME, organism-based. The essentials: (§3)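 Fasted male Wistar rats, groups of 3–4, given a single oral 20 mg/kg dose in the stated vehicle. Heparinized plasma was collected from an implanted jugular-vein cannula at serial times out to 24 h, kept frozen, and assayed by validated HPLC-fluorescence. Cmax, tmax, AUC(0–∞) and terminal t1/2 were obtained by noncompartmental analysis. Values are means (%RSD).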

The nature of series [5]: Pharmacokinetic parameter AUC was evaluated in Hp-beta-CD solution. The series is classed as ADME. The essentials: as §3
For series [6], the system named is Mus musculus. As to the kind of experiment: Concentration in forebrain after intravenous injection evaluated after 20 min. at a dose of 10 mg/kg. The series is classed as functional. The essentials: as §2
Series [7] is described as follows: Pharmacokinetic parameter tmax was evaluated in Hp-beta-CD solution at a dose of 20 mg/kg orally. The series is classed as ADME, organism-based. More on the design: dose 20 mg/kg, route oral. Particulars: in vivo, po. In short, it runs like this: as §3
Series [8] is described as follows: Absolute oral bioavailability was evaluated in Hp-beta-CD solution at a dose of 20 mg/kg orally. In kind it is ADME, organism-based. Particulars: eutheria, in vivo. In short, it runs like this: as §1
A short description of series [9]: Pharmacokinetic parameter AUC was evaluated in saline solution at a dose of 20 mg/kg orally. The series is classed as ADME, organism-based. Also noted: dose 20 mg/kg, route oral. Particulars: in vivo, po. In short, it runs like this:
as §3

Series [10] is described as follows: Maximum plasma concentration was evaluated in saline solution at a dose of 20 mg/kg orally. In kind it is ADME, organism-based. Particulars: po. More on the design: dose 20 mg/kg, route oral. In short, it runs like this:
as §3

Series [11] is described as follows: Pharmacokinetic parameter tmax was evaluated in saline solution at a dose of 20 mg/kg orally. Particulars: in vivo, po. Also noted: dose 20 mg/kg, route oral. The series is classed as ADME, organism-based. The essentials:
as §3

For the compound `C[C@](Cc1c[nH]c2ccccc12)(NC(=O)OC1[C@H]2C[C@@H]3C[C@@H](C[C@H]1C3)C2)C(=O)NC[C@H](NC(=O)CCC(=O)O)c1ccccc1` (stereo partly specified) [CI-988], the bioavailability in series [1] is 3.2%; in series [8] it was less than 1%. The Brain level result in the series on Mus musculus [2] was “inactive”. Further, the Brain level amounted to 10 pmol/forebrain with Mus musculus [3] and 8 pmol/forebrain with Mus musculus [6]. For the same compound, the Cmax in series [4] stood at 5 ng/mL; in [10], 32 ng/mL. In addition, the values for the AUC in series [5] and in series [9] were 2.3 ng·h/mL and 134 ng·h/mL, respectively. For the same compound, the Tmax was determined as 0.25 h in [7] and 2.3 h in [11].
